# Sampled rows, rich in hits. Any-hit rate of the full collection: about 3.1%.
# RBBP9 inh: human RBBP9 inhibitors, primary screen, biochemical, fluorescence polarization, FP-Rh probe, HTS. 220,000 compounds, 0.2% hits. Serine hydrolase RBBP9 (Homo sapiens), O75884. AID 1515, 2009. inhibition, % at 7.94 µM. recombinant RBBP9;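 active = inhibition above the campaign mean of all tested compounds plus 3 SD, cut at about 14% in these data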;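 also: plate controls were DMSO wells with RBBP9 for no effect and wells lacking RBBP9 protein for full effect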
# Target sequence (O75884 whole entry, looked up): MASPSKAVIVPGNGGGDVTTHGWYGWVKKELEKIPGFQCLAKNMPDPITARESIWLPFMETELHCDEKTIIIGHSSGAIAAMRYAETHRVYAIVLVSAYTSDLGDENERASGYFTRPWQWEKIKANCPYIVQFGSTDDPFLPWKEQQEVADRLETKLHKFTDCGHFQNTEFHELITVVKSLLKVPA
#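 Test system: recombinant human RBBP9. Quantity: 2.5 µM RBBP9 dispensing solution, before mixing. Detection: FP readout at 525/598 nm. Reagent: Serine-hydrolase probe FP-Rh, 375 nM pre-mixing. Measure: % inhibition. Control set: DMSO-treated enzyme wells and wells lacking RBBP9. Buffer or medium: Tris-NaCl-Pluronic buffer, pH 8.0. Times: preincubation 30 min plus labeling 45 min at 25 °C.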
# LEDGF integ inh: blockers of LEDGF/p75-dependent integrase strand transfer – biochemical, TR-FRET, high throughput, primary screen. AID 743269, 2014. 370,000 compounds, 0.64% hits. inhibition, % at 3.7 µM. TR-FRET IN-LEDGF/p75 DNA integration, Eu/Cy5;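 active = inhibition above the screen-wide mean plus 3 SD, cut at about 13% in these data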;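 also: signal is the Cy5 over europium emission ratio at 671 and 618 nm; 0% = plate median of compound wells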
# MBD2 DNA inh: inhibitors of MBD2 binding to methylated DNA, primary screen, biochemical, TR-FRET, DNA-binding domain, human | MBD2 binding to methylated oligonucleotide | Methyl-CpG-binding domain protein 2 (Homo sapiens), Q9UBB5 | 370,000 compounds, 0.31% hits | inhibition, % at 4.4 µM; in the data active = inhibition above about 13%
# UHRF1 binding: UHRF1 methylated DNA binding inhibitors, primary screen, counter-screen for MBD2 inhibitor project, biochemical, TR-FRET, human UHRF1, single concentration; E3 ubiquitin-protein ligase UHRF1 (Homo sapiens), Q96T88; 370,000 compounds, 0.75% hits; UHRF1 binding to methylated oligo; inhibition, % at 4.4 µM; AID 687016, 2013; in the data active = inhibition above about 21%;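 also: UHRF1 SRA domain binding a hemimethylated CpG hairpin DNA probe; 0% = median of test compound wells and 100% = reference inhibitor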
# PRMT1 inh: PRMT1 methyltransferase inhibitors, primary screen, biochemical, fluorescence polarization. Protein arginine N-methyltransferase 1 (Homo sapiens), Q99873. recombinant PRMT1, activity-based probe fluorescence polarization. AID 652257, 2013. inhibition, % at 2.79 µM. 370,000 compounds, 1.3% hits;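 active = inhibition above about 21% made by adding two undisclosed values, limit read from the data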
# Target sequence (Q99873 whole entry, looked up): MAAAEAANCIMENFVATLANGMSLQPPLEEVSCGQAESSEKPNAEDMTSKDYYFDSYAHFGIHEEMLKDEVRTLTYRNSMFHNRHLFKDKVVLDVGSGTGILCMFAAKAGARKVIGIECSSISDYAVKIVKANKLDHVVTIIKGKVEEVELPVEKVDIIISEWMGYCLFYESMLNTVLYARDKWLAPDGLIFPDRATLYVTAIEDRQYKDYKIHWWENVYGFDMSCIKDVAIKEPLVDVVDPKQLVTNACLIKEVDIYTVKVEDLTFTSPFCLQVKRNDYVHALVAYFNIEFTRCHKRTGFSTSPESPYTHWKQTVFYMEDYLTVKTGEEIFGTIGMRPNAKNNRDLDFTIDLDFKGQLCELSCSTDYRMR
# ABHD5 PLIN5 PPI: ABHD5-PLIN5 interaction inhibitors, primary screen, cell lysate, split luciferase complementation, luminescence | inhibition, % at 4 µM | Split G. princeps luciferase complementation, 4 h | 360,000 compounds, 0.78% hits | AID 602281, 2012;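 active = inhibition above the mean inhibition across every tested compound plus 3 SD, cut at about 22% in these data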;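 also: 0% = DMSO only wells and the 100% control is not disclosed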
# Active calls of the source: *; . = no result given.
SMILES,RBBP9 inh,LEDGF integ inh,MBD2 DNA inh,UHRF1 binding,PRMT1 inh,ABHD5 PLIN5 PPI
O=C(COc1ccccc1F)NCc1nc2ccccc2[nH]1,-5,2,11,22*,3,1
COCCNC(=O)C1(C)CCCN(C(=O)c2ccc(C(F)(F)F)cc2)C1 (configuration not stated),.,-2,-2,-2,0,-1
Cc1ccc2ccccc2[n+]1CCCS(=O)(=O)[O-],8,1,0,36*,2,3
O=C1/C(=C\c2ccc(O)c(O)c2)SC(=S)N1Cc1ccccc1,.,-1,3,3,2,13
O=C(c1cccc(Cl)c1)N1CCN(c2ccnc3cc(Cl)ccc23)CC1,.,3,0,0,0,.
CCn1c2ccccc2c2cc(NC(=O)COC(=O)c3cccc(F)c3F)ccc21,.,-1,-1,0,3,.
CC(C)OP(=O)(OC(C)C)C1(NS(=O)(=O)c2ccc(Cl)cc2)C=C(Cl)C(=O)C(Cl)=C1,.,1,-1,1,30*,7
COCc1cn(-c2ccc3c(c2)[C@]2(CC(=O)N(C)C2c2ccccc2)C(=O)N3CC(C)C)nn1 (some centres not stated),.,3,1,2,-1,.
CC(C)C(OC(=O)c1ccco1)C(=O)NCc1ccco1 (configuration not stated),-10,-3,3,33*,0,12
CC(=O)N1CC[n+]2c(-c3ccc(Cl)cc3Cl)csc21,-8,1,2,1,57*,-20
Cc1ccc2oc(Nc3nc(-c4ccccc4)cc(=O)[nH]3)nc2c1,-5,-5,-7,75*,-2,.
CCc1cc(C(=O)N/N=C/c2ccc(O)cc2)c2ccccc2n1,.,-5,0,-1,3,23*
CCN(C(=O)c1nn(-c2ccc(OC)cc2)c(=O)c2c1c1ccccc1n2C)c1ccc(OC)cc1,-7,-1,7,22*,0,-5
CC(=O)c1ccc(S(=O)(=O)Nc2cccc(-n3cnnn3)c2)cc1,.,2,4,40*,1,3
Cc1noc(C)c1S(=O)(=O)N1CCCc2nc(-c3ccc(F)cc3)ccc21,.,7,1,10,-6,.
CCOC(=O)c1cc2c(ccn2C)n1CC(=O)N(Cc1ccccc1)c1ccc(F)cc1,-5,1,2,-1,4,4
S=c1[nH]nc(-c2cc3c(s2)-c2ccccc2CC3)o1,-5,0,-5,-3,22*,-45
O=C(NCCc1c[nH]c2ccccc12)OCc1cn(-c2ccc(Cl)cc2)nn1,.,-1,2,3,5,.
CCC(Oc1ccccc1)C(=O)NCCOC (configuration not stated),9,-11,10,6,22*,-2
COc1ccc(/C(C)=N/Nc2ncc(Cl)cc2Cl)c(O)c1,-4,1,6,24*,-2,-5
Cc1occc1-c1nnc(SCC(=O)Nc2nc3ccccc3s2)o1,1,3,-1,23*,3,3
Cc1cc(C(=O)COC(=O)c2cccc(O)c2)c(C)n1C1CC1,.,4,1,27*,-4,5
CCOC(=O)N1CCN(C(=O)C[C@@H]2C[C@@]3(C(=O)OCC)CCCC=C3N(Cc3ccccc3)C2=O)CC1,.,5,-3,-2,-6,-1
Cc1ccccc1N=Nc1c(N)[nH]n(-c2ccccc2)c1=O,.,0,-10,-8,-1,.
O=C(OCc1ccccc1)c1ccc(NCc2cc(O)ccc2O)cc1,.,5,-5,-4,22*,16
SMILES,RBBP9 inh,LEDGF integ inh,MBD2 DNA inh,UHRF1 binding,PRMT1 inh,ABHD5 PLIN5 PPI
COc1ccc(NS(=O)(=O)c2cc(NC(=O)CCc3ccccc3)ccc2N2CCOCC2)cc1,.,-1,6,31*,0,-6
CC(C)(C)N(Cc1cn(Cc2ccccc2)nn1)S(=O)(=O)c1ccc(F)cc1Br,.,1,1,-4,-4,.
O=C(NC1CCCCN(Cc2cccc(Cl)c2)C1=O)c1cccc([N+](=O)[O-])c1 (configuration not stated),.,-1,-1,-1,0,.
CO[C@H]([C@H](C)/C=C/N(C)C=O)[C@@H](C)C(=O)CC[C@H](C)[C@H](O)[C@H](C)[C@H]1OC(=O)/C=C/C(C)=C/C[C@H](O)C[C@@H]2C=CC[C@@H](C[C@H](OC)[C@@]3(CO3)[C@@H](OC)C[C@@H](OC)[C@@H]1C)O2,.,-3,0,1,-1,.
COc1ccccc1S(=O)(=O)N(C)C[C@@H]1Oc2cc(C#CCC(C)C)ccc2S(=O)(=O)N([C@H](C)CO)C[C@@H]1C,.,-2,1,8,1,0
Oc1ccccc1C(=S)N1CCCCCC1,-7,1,-8,-2,4,-3
CCCSc1nnc(NC(=O)CSc2nc3[nH]c(=O)cc(O)c3s2)s1,.,1,-2,-1,7,-12
CCCCNc1ccc(C(F)(F)F)cc1S(=O)(=O)NCCc1ccc(F)cc1,.,6,12,23*,-4,-12
Nc1cc(S(=O)(=O)N2CCOCC2)ccc1N1CCCCC1,.,-2,2,-7,17,-11
COc1c(C)cc(Br)cc1C(=O)Nc1ccccc1N1CCN(C(=O)c2ccccc2)CC1,-13,-2,2,55*,2,-1
Brc1ccc(-c2cnc(-c3cccs3)o2)cc1,-1,3,7,21*,2,-2
CN(C)CCCNC(=O)/C(=C\c1ccc(-c2cccc([N+](=O)[O-])c2)o1)NC(=O)c1ccccc1,4,0,-8,-11,-4,14
Cc1ccc(OCC(=O)NNC(=O)c2cccnc2)cc1,-1,4,8,27*,0,0
CCCC/C=C1\CCc2c([nH]c3ccccc23)C1=O,-5,0,0,24*,2,-6
CC(C)(C)[C@@H]1CCC(=O)N(CC[C@H](Sc2ccccc2)c2ccccc2)CC1,.,-2,-6,-3,-2,-1
COC(=O)[C@]12C[C@H](CC(=O)NCc3cccc(C(F)(F)F)c3)C(=O)N(CCc3ccc(OC)c(OC)c3)C1=C[C@H](C(C)C)O[C@@H]2C1CC1,.,-3,-1,-3,-1,.
Cc1nnc(SCC(=O)NCc2ccccc2Cl)[nH]c1=O,6,1,3,21*,-1,-4
